The list is not random: actives were taken first. Their share in the collection is about 3.7%.
Kir21 block: inhibitors of mouse Kir2.1 inward-rectifier potassium channel; Inward rectifier potassium channel 2 (Mus musculus), P35561; HEK293-Kir2.1, FluxOR thallium flux fluorescence; hits give low values; B-score at 10 µM; hit rate 0.85% among 310,000; AID 1672, 2009;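 active = fluorescence ratio B-score at or below minus 3 SD of library scores, with starting-brightness B-score within 2 SD, cut at about -4.2 in these data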;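 note: channel flux triggered by added potassium and thallium sulfate stimulus; B-score of peak minus minimum fluorescence over baseline after thallium stimulus; more negative B-score means stronger Kir2.1 block with less thallium influx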
Target sequence (P35561 whole entry, looked up): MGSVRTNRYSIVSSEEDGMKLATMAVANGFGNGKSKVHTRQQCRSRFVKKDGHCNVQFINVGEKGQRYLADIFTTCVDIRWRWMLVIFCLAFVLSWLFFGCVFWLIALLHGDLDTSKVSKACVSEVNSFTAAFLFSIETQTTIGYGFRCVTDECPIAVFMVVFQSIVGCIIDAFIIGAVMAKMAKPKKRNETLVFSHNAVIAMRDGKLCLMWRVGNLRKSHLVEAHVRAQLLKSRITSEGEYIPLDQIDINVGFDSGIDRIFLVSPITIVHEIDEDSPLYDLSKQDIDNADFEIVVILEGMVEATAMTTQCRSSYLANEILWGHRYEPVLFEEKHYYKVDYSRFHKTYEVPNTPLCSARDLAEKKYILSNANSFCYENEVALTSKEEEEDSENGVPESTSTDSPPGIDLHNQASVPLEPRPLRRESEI
KCNQ1 block: inhibitors of human KCNQ1 channel, primary screen, cell-based, thallium flux, high-throughput | hit rate 1.3% among 310,000 | B-score at 10 µM | AID 2642, 2010 | CHO-K1 KCNQ1, FluxOR thallium flux fluorescence; hits give high values;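 active = compounds whose thallium flux B-score, printed positive for inhibition, exceeds three library SD while starting fluorescence stays within three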;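 note: channel opened by potassium depolarization with thallium stimulus after 20 min compound exposure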
hERG protect: hERG rescue from dofetilide block, primary screen, cell-based, CHO-hERG, FluxOR thallium flux, dofetilide IC70 | AID 1511, 2009 | hit rate 0.51% among 310,000 | Voltage-gated inwardly rectifying potassium channel KCNH2 (Homo sapiens), Q12809 | dofetilide IC70 present | activation (rescue from dofetilide block), less the hit threshold, % at 10 µM;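 active = activation above the mean of controls blocked by dofetilide plus 5 SD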;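 note: thallium influx through hERG after potassium depolarization seen as dye fluorescence rise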
KCNK3 block: human KCNK3 channel inhibitors, primary screen, CHO cells, FluxOR thallium flux, B-score; Potassium channel subfamily K member 3 (Homo sapiens), O14649; FluxOR fluorescence; hits give low values; B-score at 10 µM; hit rate 0.84% among 340,000; AID 602410, 2012;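 active = B-score under library mean minus 4 SD, starting fluorescence ratio at most library mean plus 5 SD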;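 note: more negative B-score means stronger inhibition of thallium flux through KCNK3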
KCNQ1 pot: potentiators or activators of KCNQ1 channel, primary screen, cell-based, thallium flux, high-throughput; AID 2648, 2010; hit rate 0.35% among 310,000; B-score at 10 µM; CHO-K1 KCNQ1, thallium flux FluxOR fluorescence; hits give high values; Potassium voltage-gated channel subfamily KQT member 1 (Homo sapiens), P51787;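 active = fluorescence ratio B-score, a plate-corrected score, at least three library SD, with initial intensity B-score within 5 SD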
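Assay system: stable KCNQ1 CHO-K1 line; medium: assay buffer, equal DMSO in all wells; timing: 90 min dye loading and 20 min compound exposure, both at room temperature; technique: kinetic FluxOR thallium fluorescence, 10-s 1-Hz baseline, 110-s post-stimulus read; read-out basis: B score of baseline-normalized fluorescence ratio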
KCNK9 block: KCNK9 potassium channel inhibitors, primary screen, HEK293 cells, thallium flux | Potassium channel subfamily K member 9 (Homo sapiens), Q9NPC2 | FluxOR thallium flux fluorescence; hits give low values | B-score at 10 µM | hit rate 1.2% among 310,000 | AID 488922, 2010;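 active = ratio B-score over 3 SD below the library mean, with starting fluorescence within 5 SD of its mean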;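 note: negative B-score means less thallium flux so channel inhibition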
KCNQ1 inh valid: KCNQ1 potassium channel inhibitors, confirmation, cell-based, Tl flux, duplicate | AID 588353, 2011 | shares compounds with KCNQ1 block | KCNQ1 cell line, FluxOR thallium flux fluorescence | inhibition, % at 10 µM | hit rate 93% among 1,600;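 active = primary screen active, with duplicate mean exceeding buffer control mean plus 3 SD of buffer wells, cut at about 28% in these data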;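 note: 0% = buffer control ratio and 100% = XE991 inhibitor control ratio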
CHO KCNQ1 ctr: thallium flux effects in parental CHO cells, counter-screen for KCNQ1 inhibitor project, cell-based, Tl flux | shares compounds with KCNQ1 block | parental CHO-K1, FluxOR thallium flux fluorescence ratio; hits give low values; zero means no signal rise above baseline | fluorescence ratio (Tl flux) at 10 µM | hit rate 21% among 1,600;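 active = mean of duplicate thallium-flux fluorescence ratios in parental host cells more than 5 SD below the buffer control mean, cut at about 0.38 in these data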;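 note: ratio is peak minus minimum fluorescence divided by baseline fluorescence; actives read low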
KCNQ1 ephys val: KCNQ1 channel inhibitors, confirmation, orthogonal assay, cell-based, automated electrophysiology; shares compounds with KCNQ1 block; calls only at 10 µM; KCNQ1-CHO cells, automated patch clamp current; hit rate 20% among 490;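 active = KCNQ1 current drop exceeding 3 SD of negative control wells, seen in both duplicate runs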;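 note: steady state current during a 2 s step from -80 to +40 mV; negative values mean current inhibition and positive values mean potentiation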
KCNQ2 inh: KCNQ2 channel inhibition, selectivity assay for KCNQ1 inhibitor project, cell-based; hit rate 71% among 1,600; KCNQ2 cells, FluxOR thallium flux fluorescence; inhibition, % at 10 µM; shares compounds with KCNQ1 block; AID 651746, 2012;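 active = mean percent inhibition of the KCNQ2 thallium signal more than 5 SD above the buffer-only control wells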;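 note: KCNQ2 expressed in CHO cells; 0% = buffer control wells and 100% = XE-991 inhibitor control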
KCNQ1-KCNE1 inh: KCNQ1/KCNE1 channel inhibition, selectivity assay for KCNQ1 inhibitor project, CHO-K1 cells, thallium flux, FluxOR. hit rate 77% among 1,600. shares compounds with KCNQ1 block. inhibition, % at 10 µM. FluxOR thallium flux fluorescence;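 active = mean percent inhibition of duplicate wells above the buffer-only control mean plus 3 SD of those controls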;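 note: 0% = buffer only wells and 100% = XE-991 inhibitor control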
Numbers without * were called inactive; i = inactive; x = no result shown; + = active, no number.

SMILES	Kir21 block	KCNQ1 block	hERG protect	KCNK3 block	KCNQ1 pot	KCNK9 block	KCNQ1 inh valid	CHO KCNQ1 ctr	KCNQ2 inh	KCNQ1-KCNE1 inh	others
O=C1c2ccccc2C(=O)N1C(CO)C(O)c1ccc([N+](=O)[O-])cc1 (stereo not drawn)	1.7	i	-1	i	i	i	x	x	x	x
COc1ccc(NC(C)C(=O)Nc2ccc(C(C)(C)C)cc2)cc1Cl (stereo not drawn)	-0.02	7*	-4	i	i	i	146*	0.39	92%*	167%*	KCNQ1 ephys val=i
CC(=O)Nc1ccccc1OCC(=O)c1cc(C)n(Cc2cccs2)c1C	-1	7*	-21	-9.4*	i	i	110*	0.42	99%*	38%*
COc1ccc(C(=O)CC(=O)C(=O)Nc2ccc(OC)c(Cl)c2)cc1	-2.2	15*	-24	i	i	-6.7*	0	0.61	i	i
CN(CC(=O)NCCc1ccc(F)cc1)Cc1cccs1	-0.63	i	-15	i	i	i	x	x	x	x
O=C(c1ccco1)N1CCN(C(=O)c2cc3sccc3n2Cc2ccccc2)CC1	-0.01	i	-19	i	i	i	x	x	x	x
Cc1ccccc1CN1C(=O)c2ccccc2Sc2ccc(C(=O)NCCN3CCOCC3)cc21	-0.07	i	-13	i	i	i	x	x	x	x
CCn1c(C)c(C)c2cc(C(=O)N3CCc4ccccc4C3)ccc21	0.78	7*	-8	i	i	i	114*	0.38	113%*	62%*	KCNQ1 ephys val=i
CC1(C)CCN2CCC(C)(C)c3c(O)ccc1c32	-2.5	11*	-8	i	i	i	70*	0.52	62%*	58%*
CC(CCN1CCN(CCO)CC1)c1ccccc1 (stereo not drawn)	-0.01	i	-5	i	i	i	x	x	x	x
COc1cc(OC)cc(C(=O)Nc2cccc(C(C)=O)c2)c1	-0.1	i	-13	i	i	i	x	x	x	x
O=C(NCc1ccco1)c1cccc(Nc2nc3ccc(Br)cc3[nH]2)c1	-0.73	8*	-26	i	i	i	163*	0.33*	128%*	+
CC12CCC(=O)N1C(C(=O)Nc1cc(C(F)(F)F)ccc1N1CCCCC1)CS2 (stereo not drawn)	-0.29	7*	-19	i	i	i	46*	0.41	103%*	48%*
COC(=O)c1cc(OC)c(OC)cc1NC(=S)Nc1cccc(Cl)c1	-0.03	7*	-6	i	i	i	60*	0.51	i	i
COc1ccc(COn2nnc3ccc(S(=O)(=O)N4CCOCC4)cc32)cc1F	-0.3	i	-11	i	i	i	x	x	x	x
CCS(=O)(=O)c1ncc(Cl)c(C(=O)Nc2ccccc2OC)n1	0	11*	-10	i	i	i	73*	0.38	63%*	66%*
COc1ccc(NC(=O)c2cnc(SC)nc2)cc1	0.01	i	-5	i	i	i	x	x	x	x
CCOC(=O)c1c(C)[nH]c(C(=O)C(C)OC(=O)c2cccc(OCc3c(C)noc3C)c2)c1C (stereo not drawn)	0.47	17*	-3	-12*	i	i	127*	0.46	109%*	138%*	KCNQ1 ephys val=i
COC(=O)c1ccc(/C=C(/NC(=O)c2ccccc2)C(=O)N2CCOCC2)cc1	-0.67	i	-6	i	i	i	x	x	x	x
CC(C)(C)OC(=O)N1CCCC(C(=O)CC#N)C1 (stereo not drawn)	-0.36	9*	-11	i	i	i	96*	0.49	109%*	188%*	KCNQ1 ephys val=i
O=C(O)C1CCCN1S(=O)(=O)c1ccc(F)cc1 (stereo not drawn)	-1.7	i	-3	i	i	i	x	x	x	x
CC(=O)c1sc(-c2ccc(F)cc2)cc1NS(=O)(=O)c1ccccc1	1.9	i	-6	i	i	i	x	x	x	x
N#Cc1ccc(NC(=O)Nc2ccc(Cl)cc2)cc1	0.08	6*	-22	i	i	i	0	0.65	i	i
CCn1nc(C)c(CNC(=O)c2cc(COc3ccc(F)cc3Cl)on2)c1C	-0.67	8*	-23	i	i	i	40*	0.55	i	i
Cc1ccc(NC(=O)C2CCN(S(=O)(=O)c3ccc4c(c3)NC(=O)C(C)S4)CC2)cc1C (stereo not drawn)	0.66	8*	-10	i	i	i	138*	0.48	117%*	128%*	KCNQ1 ephys val=i
CCN(CC)CCN(C(=O)c1ccc2c(c1)OCCO2)c1nc2cc3c(cc2s1)OCO3	-1.4	7*	-14	i	i	i	50*	0.47	81%*	84%*
CNC(=S)Nc1ccc(C23CC4CC(CC(C4)C2)C3)cc1	-0.4	7*	-9	i	i	i	74*	0.47	65%*	90%*
CCOC(=O)C(C)On1c(-c2cccc(Cl)c2)nc2ccc([N+](=O)[O-])cc21 (stereo not drawn)	1.3	15*	-29	i	i	i	154*	0.34*	131%*	+
CCOC(=O)C1=C(COC(=O)COc2ccccc2C#N)NC(=O)NC1C (stereo not drawn)	0.68	i	-12	i	i	i	x	x	x	x
Cc1cc(N2CCN(C)CC2)ccc1NC(=O)c1cccc(S(=O)(=O)N2CCc3ccccc3C2)c1	-1.1	7*	-8	i	i	i	0	0.55	66%*	i
